≈ marks a conversion by molar mass, not a printed value. Calls of active or inactive are those of the source. The calls are words filed in the database; no cut-off is given here.
Key:
[1] = Inhibition of Escherichia coli biotin carboxylase in presence of ATP and NADH by UV-Vis spectrophotometric assay
[2] = system: Escherichia coli; assay: Antibacterial activity against tolC knockout Escherichia coli incubated for 24 hrs in presence of PMBN by microbroth dilution method; assay type: functional
[3] = system: Escherichia coli; assay: Antibacterial activity against acrAB knockout Escherichia coli MG1655 incubated for 24 hrs in presence of PMBN by microbroth dilution method; assay type: functional
[4] = Inhibition of Escherichia coli ACC expressed in Escherichia coli BL21(DE3) pLysS incubated for 45 mins in presence of ATP and acetyl coA by fluorescence polarization assay
Summary of the method: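 E. coli BC (1 nM), biotinylated BCCP (2 nM) and CT (1 nM), His-tag purified then size-exclusion purified, preincubated with inhibitor in 100 mM HEPES pH 8.0, 15 mM KHCO3, 20 mM MgCl2. ADP detected by Transcreener fluorescence polarization; Morrison fit for Ki when tight binding; triplicate.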

[5] = system: Escherichia coli; assay: Antibacterial activity against Escherichia coli K12 incubated for 24 hrs by microbroth dilution method; assay type: functional
[6] = system: Escherichia coli; assay: Antibacterial activity against Escherichia coli harbouring TolC-deficient mutant assessed as post antibiotic effect by measuring time required for increase in 1 log10 CFU/ml of bacteria at 16 times MIC incubated for 1 hr followed by compound washout and measured for 16 hrs; assay type: functional
[7] = system: Escherichia coli; assay: Antibacterial activity against Escherichia coli harbouring TolC-deficient mutant assessed as post antibiotic effect by measuring time required for increase in 1 log10 CFU/ml of bacteria at 8 times MIC incubated for 1 hr followed by compound washout and measured for 16 hrs; assay type: functional
[8] = system: Escherichia coli; assay: Displacement of 11-(4-(22-(2,4-dibromo-3-(2,7-diaminopyrido[2,3-d]pyrimidin-6-yl)phenoxy)-5,8,11,14,17,20-hexaoxadocos-1-yl)-1H-1,2,3-triazol-1-yl)-N-((1S)-3-(((2S)-3-methyl-1-((3R,4S)-4-methyl-2,5-dioxopyrrolidin-3-yl)-1-oxobutan-2-yl)amino)-3-oxo-1-phenylpropyl)undecanamide from Escherichia coli ACC expressed in Escherichia coli BL21(DE3) pLysS at 100 uM preincubated for 1 hr followed by compound addition by LC-MS/MS method
Summary of the method: (§1)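 Purified E. coli ACC (1 μM), in 100 mM HEPES pH 8.0 with 15 mM KHCO3 and 20 mM MgCl2, was held 1 h at 22 °C with equimolar heterobivalent inhibitor. Competitor was then added: 100 μM of one warhead alone, or 50 μM each of both warheads together. At timed points, aliquots were spun through G-25 gel filtration columns in 10 mM ammonium formate pH 8.0. Flow-through was denatured in 50% MeCN and bound inhibitor quantified by LC-MS/MS. Dissociation rate came from a single-exponential fit.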

[9] = system: Escherichia coli; assay: Antibacterial activity against Escherichia coli harbouring TolC-deficient mutant assessed as post antibiotic effect by measuring time required for increase in 1 log10 CFU/ml of bacteria at 32 times MIC incubated for 1 hr followed by compound washout and measured for 16 hrs; assay type: functional
[10] = system: Escherichia coli; assay: Displacement of 11-(4-(22-(2,4-dibromo-3-(2,7-diaminopyrido[2,3-d]pyrimidin-6-yl)phenoxy)-5,8,11,14,17,20-hexaoxadocos-1-yl)-1H-1,2,3-triazol-1-yl)-N-((1S)-3-(((2S)-3-methyl-1-((3R,4S)-4-methyl-2,5-dioxopyrrolidin-3-yl)-1-oxobutan-2-yl)amino)-3-oxo-1-phenylpropyl)undecanamide from Escherichia coli ACC expressed in Escherichia coli BL21(DE3) pLysS at 50 uM preincubated for 1 hr in presence of Moiramide-B followed by compound addition by LC-MS/MS method; summary of the method: as §1
[11] = system: Escherichia coli; assay: Displacement of 11-(4-(22-(2,4-dibromo-3-(2,7-diaminopyrido[2,3-d]pyrimidin-6-yl)phenoxy)-5,8,11,14,17,20-hexaoxadocos-1-yl)-1H-1,2,3-triazol-1-yl)-N-((1S)-3-(((2S)-3-methyl-1-((3R,4S)-4-methyl-2,5-dioxopyrrolidin-3-yl)-1-oxobutan-2-yl)amino)-3-oxo-1-phenylpropyl)undecanamide from Escherichia coli ACC expressed in Escherichia coli BL21(DE3) pLysS at 50 uM preincubated for 1 hr in presence of 6-(2,6-dibromophenyl)pyrido[2,3-d]pyrimidine-2,7-diamine followed by compound addition by LC-MS/MS method; summary of the method: as §1
[12] = system: Escherichia coli; assay: Antibacterial activity against tolC knockout Escherichia coli incubated for 24 hrs by microbroth dilution method; assay type: functional
[13] = system: Escherichia coli; assay: Antibacterial activity against acrAB knockout Escherichia coli MG1655 incubated for 24 hrs by microbroth dilution method; assay type: functional
[14] = system: Escherichia coli; assay: Antibacterial activity against Escherichia coli incubated for 24 hrs in presence of PMBN by microbroth dilution method; assay type: functional

| Structure (SMILES) | IC50 [1] [nM] | MIC [2] [µM] | MIC [3] [µM] | IC50 [4] [nM] | MIC [5] [µM] | PAE [6] [h] | PAE [7] [h] | Activity [8] | PAE [9] [h] | Activity [10] | Activity [11] | Ki [4] [nM] | MIC [12] [µM] | MIC [13] [µM] | MIC [14] [µM] |
| --- | --- | --- | --- | --- | --- | --- | --- | --- | --- | --- | --- | --- | --- | --- | --- |
| COc1ccc(Br)c(-c2cc3cnc(N)nc3nc2N)c1Br | ≤ 250 |  |  |  |  |  |  |  |  |  |  |  |  |  |  |
| C#CCCCCOCCOCCOCCOc1ccc(Br)c(-c2cc3cnc(N)nc3nc2N)c1Br |  | 1.56 | 3.13 | 19 | > 25 |  |  |  |  |  |  |  |  |  |  |
| CC(C)[C@H](NC(=O)C[C@H](NC(=O)CCCCCCCCCCn1cc(CCCCOCCOCCOCCOCCOCCOCCOCCOCCOCCOc2ccc(Br)c(-c3cc4cnc(N)nc4nc3N)c2Br)nn1)c1ccccc1)C(=O)[C@@H]1C(=O)NC(=O)[C@H]1C |  | 0.78 | 3.13 |  | > 25 | 1.8 | 1.2 | inactive | 3.4 | Active | Active | 0.31 |  |  |  |
| C#CCCCCOCCOCCOCCOCCOCCOCCOCCOCCOCCOCCOCCOCCOCCOCCOCCOCCOCCOCCOc1ccc(Br)c(-c2cc3cnc(N)nc3nc2N)c1Br |  | 12.5 | > 25 | 126 |  |  |  |  |  |  |  |  | > 25 |  |  |
| CC(C)[C@H](NC(=O)C[C@H](NC(=O)CCCCCCCCCCn1cc(CCCCOCCOCCOCCOCCOCCOCCOCCOCCOCCOCCOCCOCCOCCOCCOCCOc2ccc(Br)c(-c3cc4cnc(N)nc4nc3N)c2Br)nn1)c1ccccc1)C(=O)[C@@H]1C(=O)NC(=O)[C@H]1C |  | 1.56 | 12.5 |  | > 25 | 3.8 | 1.9 | inactive | 4.6 | Active | Active | 0.33 |  |  |  |
| CC(C)[C@H](NC(=O)C[C@H](NC(=O)CCCCCCCCCCn1cc(CCCCOc2ccc(Br)c(-c3cc4cnc(N)nc4nc3N)c2Br)nn1)c1ccccc1)C(=O)[C@@H]1C(=O)NC(=O)[C@H]1C |  | 0.78 | 12.5 | 1.81 | > 25 | 2.2 | 1.9 | inactive | 3.8 | Active | Active |  |  |  |  |
| CC(C)[C@H](NC(=O)C[C@H](NC(=O)CCCCCCCCCCn1cc(CCCCOCCOCCOCCOCCOCCOCCOc2ccc(Br)c(-c3cc4cnc(N)nc4nc3N)c2Br)nn1)c1ccccc1)C(=O)[C@@H]1C(=O)NC(=O)[C@H]1C |  | 0.39 | 3.13 |  | > 25 | 1.7 | 1.7 |  | 3.4 |  |  | 0.25 |  | > 25 | > 25 |
| Nc1ncc2cc(-c3c(Br)cc(OCCO)cc3Br)c(N)nc2n1 | 730 |  |  |  |  |  |  |  |  |  |  |  |  |  |  |
| C#CCCCCOCCOCCOCCOCCOCCOCCOCCOCCOCCOCCOCCOCCOCCOCCOCCOc1ccc(Br)c(-c2cc3cnc(N)nc3nc2N)c1Br |  | 12.5 | > 25 | 64 | > 25 |  |  |  |  |  |  |  | 25 (≈ 28.8 µg/mL) |  |  |
| Nc1ncc2cc(-c3c(Br)ccc(OCCO)c3Br)c(N)nc2n1 | 550 |  |  |  |  |  |  |  |  |  |  |  |  |  |  |
| CC(C)[C@H](NC(=O)C[C@H](NC(=O)CCCCCCCCCCn1cc(CCCCOCCOCCOCCOCCOCCOCCOCCOCCOCCOCCOCCOCCOc2ccc(Br)c(-c3cc4cnc(N)nc4nc3N)c2Br)nn1)c1ccccc1)C(=O)[C@@H]1C(=O)NC(=O)[C@H]1C |  | 1.56 | 6.25 |  | > 25 | 2.6 | 2.1 | inactive | 3.6 | Active | Active | 0.18 |  |  |  |
| CC(C)[C@H](NC(=O)C[C@H](NC(=O)CCCCCCCCCCN=[N+]=[N-])c1ccccc1)C(=O)[C@@H]1C(=O)NC(=O)[C@H]1C |  | 0.2 | 1.56 | 74 | > 25 |  |  |  |  |  |  |  |  | > 25 | 12.5 |
| C#CCCCCOCCOCCOCCOCCOCCOCCOCCOCCOCCOc1ccc(Br)c(-c2cc3cnc(N)nc3nc2N)c1Br |  | 12.5 | 15 | 98 | > 25 |  |  |  |  |  |  |  | 25 (≈ 22.2 µg/mL) |  |  |
| C#CCCCCOc1ccc(Br)c(-c2cc3cnc(N)nc3nc2N)c1Br |  | 0.78 | 0.78 | ≤ 1 | > 25 |  |  |  |  |  |  |  | 1.56 (≈ 0.766 µg/mL) | > 25 | 12.5 |
| CC(C)[C@H](NC(=O)C[C@H](NC(=O)CCCCCCCCCCn1cc(CCCCOCCOCCOCCOc2ccc(Br)c(-c3cc4cnc(N)nc4nc3N)c2Br)nn1)c1ccccc1)C(=O)[C@@H]1C(=O)NC(=O)[C@H]1C |  | 0.78 | 6.25 |  | > 25 | 1.2 | 1 | inactive | 2.6 | Active | Active | 0.26 | 3.13 (≈ 3.73 µg/mL) |  |  |
| C#CCCCCOCCOCCOCCOCCOCCOCCOc1ccc(Br)c(-c2cc3cnc(N)nc3nc2N)c1Br |  |  | 6.25 | 32 | > 25 |  |  |  |  |  |  |  |  |  |  |
| CC(C)[C@H](NC(=O)C[C@H](NC(=O)CCCCCCCCCCn1cc(CCCCOCCOCCOCCOCCOCCOCCOc2cc(Br)c(-c3cc4cnc(N)nc4nc3N)c(Br)c2)nn1)c1ccccc1)C(=O)[C@@H]1C(=O)NC(=O)[C@H]1C |  | 0.78 | > 25 | 3.53 |  |  |  |  |  |  |  |  | 6.25 (≈ 8.28 µg/mL) |  |  |
| COc1cc(Br)c(-c2cc3cnc(N)nc3nc2N)c(Br)c1 | 1200 |  |  |  |  |  |  |  |  |  |  |  |  |  |  |
| C#CCCCCOCCOCCOCCOCCOCCOCCOc1cc(Br)c(-c2cc3cnc(N)nc3nc2N)c(Br)c1 |  | > 25 | > 25 | 849 |  |  |  |  |  |  |  |  |  |  |  |
| C#CCCCCOCCOCCOCCOCCOCCOCCOCCOCCOCCOCCOCCOCCOc1ccc(Br)c(-c2cc3cnc(N)nc3nc2N)c1Br |  |  | > 25 | 82 | > 25 |  |  |  |  |  |  |  | 25 (≈ 25.5 µg/mL) |  |  |

From ChEMBL document CHEMBL5236612, “Heterobivalent Inhibitors of Acetyl-CoA Carboxylase: Drug Target Residence Time and Time-Dependent Antibacterial Activity” (J Med Chem, 2022)
